In ChEMBL document CHEMBL1136830, “Design and synthesis of dimeric HIV-1 integrase inhibitory peptides” (Bioorg Med Chem Lett, 2003):
Starred links: 1 amine or outer side, 2 acyl side, 3 side chain; linkers in the order of their positions; H or OH if unused. Positions of bridges follow the written chain, without caps; N, C: chain ends. Non-standard residues stand in square brackets, D forms with d. Residues, ends and D or L forms follow the SMILES beside them. Chains are numbered I, II in the order given. X1 = O=C([C@@H](CC[*:3])N[*:1])[*:2]; CH2 = C([*:1])[*:2]

Tests used:
[1] = molecular target: T1, Human immunodeficiency virus type 1 integrase (Human immunodeficiency virus 1, UniProt Q7ZJM1); assay: In vitro inhibitory activity against HIV-1 integrase enzyme strand transfer process
T1 sequence (Q7ZJM1 whole entry): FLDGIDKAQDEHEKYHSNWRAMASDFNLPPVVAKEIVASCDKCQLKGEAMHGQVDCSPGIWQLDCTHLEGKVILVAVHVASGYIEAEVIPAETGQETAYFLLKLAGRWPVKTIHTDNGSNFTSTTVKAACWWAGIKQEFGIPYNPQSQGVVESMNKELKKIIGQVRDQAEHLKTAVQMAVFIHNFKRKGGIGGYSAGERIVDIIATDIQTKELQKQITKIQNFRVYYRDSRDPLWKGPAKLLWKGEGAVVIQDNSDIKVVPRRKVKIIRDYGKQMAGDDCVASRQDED
Procedure, shortened: (§1)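 HIV-1 integrase (500 nM) pre-incubated with peptides for 20 min at room temperature in 50 mM MOPS pH 7.2, 7.5 mM NaCl, 7.5 mM MnCl2, 5% glycerol. The 3'-processing and strand-transfer reactions were then run by an earlier published method with these changes. IC50 values were reported for each step.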

[2] = molecular target: T1, Human immunodeficiency virus type 1 integrase; assay: In vitro inhibitory activity against HIV-1 integrase enzyme 3'-end processing; procedure, shortened: as §1

Molecule: NCCCC[C@H](NC(=O)[C@@H](CCSCC[C@@H](NC(=O)[C@@H](N)Cc1c[nH]cn1)C(=O)N[C@@H](CCCCN)C(=O)N[C@@H](Cc1ccccc1)C(=O)N[C@@H](Cc1c[nH]c2ccccc12)C(=O)N[C@@H](Cc1c[nH]c2ccccc12)C(N)=O)NC(=O)[C@@H](N)Cc1c[nH]cn1)C(=O)N[C@@H](Cc1ccccc1)C(=O)N[C@@H](Cc1c[nH]c2ccccc12)C(=O)N[C@@H](Cc1c[nH]c2ccccc12)C(N)=O
- IC50 [1]: 63 µM
- IC50 [2]: 59 µM

Molecule: H-HCKFWW-NH2
- IC50 [1]: 90 µM
- IC50 [2]: 102 µM

Molecule: NCCCC[C@H](NC(=O)[C@H](CSCC[C@@H](NC(=O)[C@@H](N)Cc1c[nH]cn1)C(=O)N[C@@H](CCCCN)C(=O)N[C@@H](Cc1ccccc1)C(=O)N[C@@H](Cc1c[nH]c2ccccc12)C(=O)N[C@@H](Cc1c[nH]c2ccccc12)C(N)=O)NC(=O)[C@@H](N)Cc1c[nH]cn1)C(=O)N[C@@H](Cc1ccccc1)C(=O)N[C@@H](Cc1c[nH]c2ccccc12)C(=O)N[C@@H](Cc1c[nH]c2ccccc12)C(N)=O (I: H-H[X1]KFWW-NH2 / II: H-HCKFWW-NH2; thioether I:2-II:2)
- IC50 [1]: 87 µM
- IC50 [2]: 77 µM

Molecule: NCCCC[C@H](NC(=O)[C@H](CSSC[C@H](NC(=O)[C@@H](N)Cc1c[nH]cn1)C(=O)N[C@@H](CCCCN)C(=O)N[C@@H](Cc1ccccc1)C(=O)N[C@@H](Cc1c[nH]c2ccccc12)C(=O)N[C@@H](Cc1c[nH]c2ccccc12)C(N)=O)NC(=O)[C@@H](N)Cc1c[nH]cn1)C(=O)N[C@@H](Cc1ccccc1)C(=O)N[C@@H](Cc1c[nH]c2ccccc12)C(=O)N[C@@H](Cc1c[nH]c2ccccc12)C(N)=O (I: H-HCKFWW-NH2 / II: H-HCKFWW-NH2; disulfide I:2-II:2)
- IC50 [1]: 58 µM
- IC50 [2]: 81 µM

Molecule: NCCCC[C@H](NC(=O)[C@H](CSCSC[C@H](NC(=O)[C@@H](N)Cc1c[nH]cn1)C(=O)N[C@@H](CCCCN)C(=O)N[C@@H](Cc1ccccc1)C(=O)N[C@@H](Cc1c[nH]c2ccccc12)C(=O)N[C@@H](Cc1c[nH]c2ccccc12)C(N)=O)NC(=O)[C@@H](N)Cc1c[nH]cn1)C(=O)N[C@@H](Cc1ccccc1)C(=O)N[C@@H](Cc1c[nH]c2ccccc12)C(=O)N[C@@H](Cc1c[nH]c2ccccc12)C(N)=O (I: H-HCKFWW-NH2 / II: H-HCKFWW-NH2; linker I:2-II:2 via CH2)
- IC50 [1]: 6.5 µM
- IC50 [2]: 5.3 µM

Molecule: NCCCC[C@H](NC(=O)[C@H](CSC[C@H](NC(=O)[C@@H](N)Cc1c[nH]cn1)C(=O)N[C@@H](CCCCN)C(=O)N[C@@H](Cc1ccccc1)C(=O)N[C@@H](Cc1c[nH]c2ccccc12)C(=O)N[C@@H](Cc1c[nH]c2ccccc12)C(N)=O)NC(=O)[C@@H](N)Cc1c[nH]cn1)C(=O)N[C@@H](Cc1ccccc1)C(=O)N[C@@H](Cc1c[nH]c2ccccc12)C(=O)N[C@@H](Cc1c[nH]c2ccccc12)C(N)=O
- IC50 [1]: 19 µM
- IC50 [2]: 67 µM
